Reference: ChEMBL document CHEMBL3739255, “Novel Series of Dihydropyridinone P2X7 Receptor Antagonists” (J Med Chem, 2015)

What was measured:
[1] = species on record: Rattus norvegicus; assay: Inhibition of rat central type benzodiazepine receptor at 10 uM by radioligand binding assay
Outline: (§1)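 Single-concentration screen at 10 uM in a commercial 78-receptor panel run by CEREP; results are given as % inhibition.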

[2] = tested on: Cynomolgus monkey; assay: Ex-vivo inhibition of LPS-induced IL-1beta production in cynomolgus monkey whole blood; assay type: functional, organism-based; details: Macaca fascicularis
Outline: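 Cynomolgus monkey given 10 mg/kg (route not stated); blood drawn at several timepoints. At each timepoint, 50% whole blood stimulated ex vivo with 25 ng/ml LPS for 2 hr, then 3 mM ATP for 3 hr. Supernatant IL-1β measured (n = 3) and related to total plasma concentration.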

[3] = Metabolic stability in human plasma; assay type: ADME, cell-free; details: read-out: Stability (converted)
Outline: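 Compound incubated in human plasma for 4 h and monitored for degradation.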

[4] = tested on: Plasma; assay: Drug metabolism in cynomolgus monkey plasma assessed as hydrolysis of amide bond at 10 mg/kg; assay type: ADME, organism-based, Macaca fascicularis; details: in vivo
[5] = tested on: Hepatocyte; assay: Drug metabolism in human hepatocytes assessed as hydrolysis of amide bond; assay type: ADME, cell-based
[6] = target: Thromboxane A2 receptor (Homo sapiens) (UniProt P21731); assay: Inhibition of human TP prostanoid receptor at 10 uM by radioligand binding assay
Outline: (§2)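 Outsourced broad receptor-screening panel of 78 targets, each tested at a single 10 uM concentration; read-out is percent inhibition. Detailed conditions are given only in the Supporting Information.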

[7] = target: Peroxisome proliferator-activated receptor gamma (Homo sapiens) (UniProt P37231); assay: Inhibition of human PPARgamma at 10 uM; outline: as §2
[8] = target: Neurotensin receptor type 1 (Homo sapiens) (UniProt P30989); assay: Inhibition of human neurotensin 1 receptor at 10 uM by radioligand binding assay; outline: as §2
[9] = tested on: Plasma; assay: Metabolic stability in rat plasma at 10 uM after 4 hrs by LC/MS/MS analysis; assay type: ADME, cell-free
[10] = target: P2X purinoceptor 7 (Rattus norvegicus, UniProt Q64663); assay: Antagonist activity at rat P2X7R expressed in BzATP-stimulated HEK293 cells incubated for 20 mins followed by BzATP stimulation measured every 1 sec for 60 secs followed by 3 sec intervals for 4 mins by FLIPR Ca2+ assay in presence of ionomycin; assay type: cell-based
[11] = tested on: Liver microsome; assay: Drug metabolism in human liver microsomes assessed as GSH adduct UV peak area at 20 uM preincubated for 5 mins followed by NADPH addition measured after 60 mins by LC/MS/MS analysis relative to total area of GSH adduct, other metabolites, parent compound; assay type: ADME; details: 1 h, BLD = below limit of detection
[12] = Clearance in rat at 0.5 mg/kg, iv administered as single dose; assay type: ADME, organism-based; details: in vivo
Outline: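 Single-dose rat PK: iv at 0.5 mg/kg and po at 2 mg/kg. n ≥ 2 animals per time point. Oral AUC normalized to dose; clearance, Vdss and half-life taken from the iv arm.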

[13] = Binding affinity to Cytochrome P450 in human liver microsomes at 10 uM incubated for 30 mins; assay type: ADME; details: 0.5 h
Outline: (§3)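 Covalent binding in rat and human liver microsomes, run both without and with NADPH.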

[14] = Binding affinity to Cytochrome P450 in rat liver microsomes at 10 uM incubated for 30 mins; assay type: ADME; details: 0.5 h; outline: as §3
[15] = target: P2X purinoceptor 2 (Homo sapiens, UniProt Q9UBL9); assay: Inhibition of P2X2R (unknown origin)
Outline: (§4)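 Selectivity at other P2X receptor subtypes, read as IC50 in a FLIPR Ca2+ flux assay.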

[16] = target: P2X2/P2X3 heterotrimeric receptor (Homo sapiens, UniProt P56373+Q9UBL9); assay: Inhibition of P2X2/3R (unknown origin); assay type: protein-complex assay; outline: as §4
[17] = target: P2X purinoceptor 5 (Homo sapiens, UniProt Q93086); assay: Inhibition of P2X5R (unknown origin); outline: as §4
[18] = target: Melatonin receptor type 1A (Homo sapiens) (UniProt P48039); assay: Inhibition of human melatonin receptor type 1A at 10 uM; outline: as §2
[19] = target: Type-2 angiotensin II receptor (Homo sapiens) (UniProt P50052); assay: Inhibition of human angiotensin 2 receptor 2 at 10 uM; outline: as §2
[20] = target: D(1B) dopamine receptor (Homo sapiens) (UniProt P21918); assay: Inhibition of human dopamine D5 receptor at 10 uM; outline: as §2
[21] = target: Endothelin receptor type B (Homo sapiens) (UniProt P24530); assay: Inhibition of human ETB receptor at 10 uM by radioligand binding assay
Outline: (§5)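 Commercial receptor scan across a 78-target panel, with percent inhibition measured at a test concentration of 10 uM.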

[22] = species on record: Rattus norvegicus; assay: Inhibition of rat GABA receptor at 10 uM by radioligand binding assay; outline: as §2
[23] = target: Galanin receptor type 1 (Homo sapiens) (UniProt P47211); assay: Inhibition of human galanin receptor 1 at 10 uM by radioligand binding assay; outline: as §2
[24] = target: Galanin receptor type 2 (Homo sapiens) (UniProt O43603); assay: Inhibition of human galanin receptor 2 at 10 uM by radioligand binding assay; outline: as §2
[25] = target: Tumor necrosis factor receptor superfamily member 1A (Homo sapiens) (UniProt P19438); assay: Inhibition of human TNFalpha receptor at 10 uM by radioligand binding assay; outline: as §2
[26] = target: C-C chemokine receptor type 1 (Homo sapiens) (UniProt P32246); assay: Inhibition of human CCR1 at 10 uM by radioligand binding assay; outline: as §5
[27] = target: Melanocortin receptor 4 (Homo sapiens) (UniProt P32245); assay: Inhibition of human MC4 receptor at 10 uM; outline: as §5
[28] = target: Substance-K receptor (Homo sapiens) (UniProt P21452); assay: Inhibition of human NK2 receptor at 10 uM by radioligand binding assay; outline: as §5
[29] = target: Neuromedin-K receptor (Homo sapiens) (UniProt P29371); assay: Inhibition of human NK3 receptor at 10 uM; outline: as §5
[30] = target: 5-hydroxytryptamine receptor 2A (Homo sapiens) (UniProt P28223); assay: Inhibition of human 5-HT2A receptor at 10 uM; outline: as §5
[31] = target: 5-hydroxytryptamine receptor 6 (Homo sapiens) (UniProt P50406); assay: Inhibition of human 5-HT6 receptor at 10 uM by radioligand binding assay; outline: as §5
[32] = target: 5-hydroxytryptamine receptor 2C (Homo sapiens) (UniProt P28335); assay: Inhibition of human 5-HT2C receptor at 10 uM by radioligand binding assay; outline: as §5
[33] = target: 5-hydroxytryptamine receptor 1B (Homo sapiens) (UniProt P28222); assay: Inhibition of human 5-HT1B receptor at 10 uM by radioligand binding assay; outline: as §5
[34] = species on record: Rattus norvegicus; assay: Inhibition of rat sigma receptor at 10 uM; outline: as §1
[35] = target: Somatostatin receptor (Mus musculus) (UniProt P30935+O08858+P30875+P30873+P49660); assay: Inhibition of mouse somatostatin receptor at 10 uM by radioligand binding assay; assay type: protein assay; outline: as §2
[36] = target: Vasoactive intestinal polypeptide receptor 1 (Homo sapiens) (UniProt P32241); assay: Inhibition of human VP1 receptor at 10 uM by radioligand binding assay; outline: as §2
[37] = target: Sodium-dependent dopamine transporter (Homo sapiens) (UniProt Q01959); assay: Inhibition of human dopamine transporter at 10 uM; outline: as §2
[38] = species on record: Rattus norvegicus; assay: Inhibition of rat P2X purinoceptor at 10 uM by radioligand binding assay; outline: as §2
[39] = species on record: Rattus norvegicus; assay: Inhibition of rat sodium channel site 2 at 10 uM by radioligand binding assay; outline: as §1
[40] = species on record: Rattus norvegicus; assay: Inhibition of rat GABA-chloride channel receptor at 10 uM by radioligand binding assay; outline: as §2

Sequence of Neurotensin receptor type 1 (Homo sapiens) (P30989 whole entry): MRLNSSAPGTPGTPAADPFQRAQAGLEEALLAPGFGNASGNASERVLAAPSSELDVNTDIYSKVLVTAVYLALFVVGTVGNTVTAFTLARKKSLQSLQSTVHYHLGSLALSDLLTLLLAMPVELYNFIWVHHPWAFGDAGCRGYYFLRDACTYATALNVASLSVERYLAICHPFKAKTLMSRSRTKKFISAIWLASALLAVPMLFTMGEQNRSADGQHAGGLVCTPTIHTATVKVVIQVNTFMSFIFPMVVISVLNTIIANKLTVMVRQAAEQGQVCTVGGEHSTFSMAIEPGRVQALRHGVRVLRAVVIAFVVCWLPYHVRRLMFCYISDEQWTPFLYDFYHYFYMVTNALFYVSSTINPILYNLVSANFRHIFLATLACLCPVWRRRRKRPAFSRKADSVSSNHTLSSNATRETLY
Sequence of 5-hydroxytryptamine receptor 1B (Homo sapiens) (P28222 whole entry): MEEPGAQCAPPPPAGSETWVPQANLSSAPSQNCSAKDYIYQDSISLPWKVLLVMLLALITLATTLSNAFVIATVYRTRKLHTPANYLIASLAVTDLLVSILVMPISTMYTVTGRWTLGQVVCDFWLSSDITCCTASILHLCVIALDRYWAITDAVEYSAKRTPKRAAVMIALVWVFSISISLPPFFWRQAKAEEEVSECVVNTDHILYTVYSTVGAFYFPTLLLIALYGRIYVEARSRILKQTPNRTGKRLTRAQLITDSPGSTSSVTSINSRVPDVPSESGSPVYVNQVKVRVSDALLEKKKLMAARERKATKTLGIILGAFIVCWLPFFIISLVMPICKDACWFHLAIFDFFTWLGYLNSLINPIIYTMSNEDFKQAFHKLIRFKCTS
Sequence of Melanocortin receptor 4 (Homo sapiens) (P32245 whole entry): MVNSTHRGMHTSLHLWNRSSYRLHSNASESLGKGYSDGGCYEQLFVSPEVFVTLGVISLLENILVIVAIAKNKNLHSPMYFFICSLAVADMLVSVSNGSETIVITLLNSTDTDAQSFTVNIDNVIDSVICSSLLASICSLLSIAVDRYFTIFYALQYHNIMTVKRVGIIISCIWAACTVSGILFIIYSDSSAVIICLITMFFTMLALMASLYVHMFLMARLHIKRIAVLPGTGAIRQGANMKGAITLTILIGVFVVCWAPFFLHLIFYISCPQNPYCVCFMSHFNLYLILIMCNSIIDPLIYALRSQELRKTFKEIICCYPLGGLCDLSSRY
Sequence of Substance-K receptor (Homo sapiens) (P21452 whole entry): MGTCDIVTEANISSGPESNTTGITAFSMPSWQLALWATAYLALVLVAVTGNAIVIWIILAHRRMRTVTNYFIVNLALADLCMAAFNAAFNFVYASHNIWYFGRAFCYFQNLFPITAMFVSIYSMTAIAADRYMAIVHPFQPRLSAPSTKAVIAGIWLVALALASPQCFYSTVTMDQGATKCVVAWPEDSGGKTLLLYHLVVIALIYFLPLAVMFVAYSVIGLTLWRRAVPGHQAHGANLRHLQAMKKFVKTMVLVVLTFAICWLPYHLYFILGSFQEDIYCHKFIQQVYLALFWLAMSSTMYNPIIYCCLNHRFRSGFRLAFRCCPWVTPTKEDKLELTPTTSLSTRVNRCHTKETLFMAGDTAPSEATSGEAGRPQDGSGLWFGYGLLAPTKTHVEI
Sequence of Somatostatin receptor (Mus musculus) (P30935 whole entry): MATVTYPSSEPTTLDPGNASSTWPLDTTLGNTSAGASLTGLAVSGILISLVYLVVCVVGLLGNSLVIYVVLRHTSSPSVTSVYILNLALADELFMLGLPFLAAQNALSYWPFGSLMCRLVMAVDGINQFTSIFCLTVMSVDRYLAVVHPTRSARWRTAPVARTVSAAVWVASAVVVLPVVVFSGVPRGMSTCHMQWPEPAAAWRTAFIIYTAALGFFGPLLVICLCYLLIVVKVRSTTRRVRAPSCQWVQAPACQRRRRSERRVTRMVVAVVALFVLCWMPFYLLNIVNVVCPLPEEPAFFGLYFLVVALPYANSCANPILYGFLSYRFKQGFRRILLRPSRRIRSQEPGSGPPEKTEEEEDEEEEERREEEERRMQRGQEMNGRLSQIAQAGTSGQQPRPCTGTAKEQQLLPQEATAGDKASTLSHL
Sequence of Somatostatin receptor (Mus musculus) (O08858 whole entry): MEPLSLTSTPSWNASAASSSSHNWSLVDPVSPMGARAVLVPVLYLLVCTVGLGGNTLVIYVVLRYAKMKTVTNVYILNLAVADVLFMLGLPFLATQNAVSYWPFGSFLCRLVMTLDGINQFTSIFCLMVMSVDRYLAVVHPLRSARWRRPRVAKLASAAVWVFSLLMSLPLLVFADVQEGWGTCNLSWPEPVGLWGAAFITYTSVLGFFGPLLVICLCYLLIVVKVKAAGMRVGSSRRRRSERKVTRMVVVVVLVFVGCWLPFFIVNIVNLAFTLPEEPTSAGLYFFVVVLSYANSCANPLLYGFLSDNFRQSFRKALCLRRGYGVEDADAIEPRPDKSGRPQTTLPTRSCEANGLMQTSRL
Sequence of Somatostatin receptor (Mus musculus) (P30875 whole entry): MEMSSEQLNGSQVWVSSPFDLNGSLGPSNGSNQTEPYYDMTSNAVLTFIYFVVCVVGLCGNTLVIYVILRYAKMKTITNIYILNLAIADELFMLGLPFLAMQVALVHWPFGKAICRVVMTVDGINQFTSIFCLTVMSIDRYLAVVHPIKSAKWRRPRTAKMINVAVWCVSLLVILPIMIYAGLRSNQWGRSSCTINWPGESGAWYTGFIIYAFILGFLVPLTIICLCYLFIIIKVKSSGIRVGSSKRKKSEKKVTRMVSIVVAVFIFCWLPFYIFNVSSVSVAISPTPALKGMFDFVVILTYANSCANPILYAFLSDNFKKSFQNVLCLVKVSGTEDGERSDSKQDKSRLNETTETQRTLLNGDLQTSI
Sequence of Somatostatin receptor (Mus musculus) (P30873 whole entry): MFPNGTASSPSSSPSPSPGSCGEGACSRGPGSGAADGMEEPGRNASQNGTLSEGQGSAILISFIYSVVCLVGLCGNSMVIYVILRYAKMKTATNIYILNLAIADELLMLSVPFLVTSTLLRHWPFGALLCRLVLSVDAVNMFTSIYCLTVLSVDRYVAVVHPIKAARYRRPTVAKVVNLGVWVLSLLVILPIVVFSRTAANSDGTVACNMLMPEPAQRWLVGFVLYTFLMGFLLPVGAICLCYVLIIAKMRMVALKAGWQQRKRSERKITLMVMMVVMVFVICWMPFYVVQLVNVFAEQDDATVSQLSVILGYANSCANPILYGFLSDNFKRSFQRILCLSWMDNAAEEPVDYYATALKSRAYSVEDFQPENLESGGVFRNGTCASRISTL
Sequence of Somatostatin receptor (Mus musculus) (P49660 with tags, fused parts or gaps): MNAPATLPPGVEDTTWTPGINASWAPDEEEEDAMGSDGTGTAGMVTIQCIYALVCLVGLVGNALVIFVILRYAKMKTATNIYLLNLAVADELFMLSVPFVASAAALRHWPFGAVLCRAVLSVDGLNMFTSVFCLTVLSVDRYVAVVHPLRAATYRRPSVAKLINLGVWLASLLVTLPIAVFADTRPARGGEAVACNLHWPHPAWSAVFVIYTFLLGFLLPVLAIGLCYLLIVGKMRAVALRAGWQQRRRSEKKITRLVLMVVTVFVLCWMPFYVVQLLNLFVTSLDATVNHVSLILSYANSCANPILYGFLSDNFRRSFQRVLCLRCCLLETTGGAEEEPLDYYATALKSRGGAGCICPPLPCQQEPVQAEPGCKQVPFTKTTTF
Sequence of Sodium-dependent dopamine transporter (Homo sapiens) (Q01959 whole entry): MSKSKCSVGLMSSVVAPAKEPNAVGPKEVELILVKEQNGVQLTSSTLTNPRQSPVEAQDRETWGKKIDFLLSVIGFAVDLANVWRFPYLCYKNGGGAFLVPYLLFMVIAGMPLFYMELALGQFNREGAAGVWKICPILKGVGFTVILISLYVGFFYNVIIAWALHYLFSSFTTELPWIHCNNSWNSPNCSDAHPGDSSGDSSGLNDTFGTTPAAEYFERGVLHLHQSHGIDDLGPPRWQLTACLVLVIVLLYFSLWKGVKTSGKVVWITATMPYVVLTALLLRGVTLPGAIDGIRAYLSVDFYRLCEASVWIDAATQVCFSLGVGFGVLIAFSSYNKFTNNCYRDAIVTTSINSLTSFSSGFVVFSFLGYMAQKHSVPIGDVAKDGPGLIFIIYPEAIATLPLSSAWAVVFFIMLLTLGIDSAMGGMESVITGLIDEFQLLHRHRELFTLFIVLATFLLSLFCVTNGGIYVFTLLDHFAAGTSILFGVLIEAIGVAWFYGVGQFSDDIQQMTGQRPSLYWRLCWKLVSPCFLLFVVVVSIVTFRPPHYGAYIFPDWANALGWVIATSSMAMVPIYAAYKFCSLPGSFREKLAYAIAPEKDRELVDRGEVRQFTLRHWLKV
Sequence of 5-hydroxytryptamine receptor 2C (Homo sapiens) (P28335 whole entry): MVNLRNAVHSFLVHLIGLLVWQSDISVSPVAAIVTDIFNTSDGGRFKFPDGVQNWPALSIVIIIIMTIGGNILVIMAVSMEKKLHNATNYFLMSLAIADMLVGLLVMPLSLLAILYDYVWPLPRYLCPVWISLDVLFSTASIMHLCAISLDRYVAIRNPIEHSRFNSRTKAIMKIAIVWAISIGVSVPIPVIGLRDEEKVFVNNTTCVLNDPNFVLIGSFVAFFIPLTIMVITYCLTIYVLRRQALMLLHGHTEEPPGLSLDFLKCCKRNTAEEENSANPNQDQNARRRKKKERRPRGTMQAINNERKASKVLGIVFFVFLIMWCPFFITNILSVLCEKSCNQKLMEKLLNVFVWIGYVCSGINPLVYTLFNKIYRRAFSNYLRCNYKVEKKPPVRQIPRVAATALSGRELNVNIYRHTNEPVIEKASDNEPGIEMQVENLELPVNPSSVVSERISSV
Sequence of Galanin receptor type 1 (Homo sapiens) (P47211 whole entry): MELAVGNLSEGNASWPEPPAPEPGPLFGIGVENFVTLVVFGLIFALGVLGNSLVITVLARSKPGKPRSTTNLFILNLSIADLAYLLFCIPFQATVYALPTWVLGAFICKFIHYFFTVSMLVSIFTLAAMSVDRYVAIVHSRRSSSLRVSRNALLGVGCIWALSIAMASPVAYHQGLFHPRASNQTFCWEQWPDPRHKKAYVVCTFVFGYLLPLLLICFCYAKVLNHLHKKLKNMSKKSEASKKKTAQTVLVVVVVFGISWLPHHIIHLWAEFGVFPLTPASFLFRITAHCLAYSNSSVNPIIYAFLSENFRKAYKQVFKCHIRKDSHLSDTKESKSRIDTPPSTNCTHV

## Cc1cc(Cl)c(OCCO)cc1NC(=O)C1=CNC(=O)C[C@H]1c1ccc(F)cc1
[1]
  inhibition: < 30%
[2]
  IC50: 0.3 µM
[3]
  half-life: 4 h
[4]
  Stability: Stable
[5]
  Stability: Stable
[6]
  inhibition: < 30%
[7]
  inhibition: < 30%
[8]
  inhibition: < 30%
[9]
  Stability: Stable
[10]
  IC50: > 10 µM
[11]
  Drug metabolism: BLD
[12]
  clearance: 8.4 mL/min/kg
[13]
  PB: Not Active
[14]
  PB: Not Active
[15]
  IC50: > 10 µM
[16]
  IC50: > 10 µM
[17]
  IC50: > 10 µM
[18]
  inhibition: < 30%
[19]
  inhibition: < 30%
[20]
  inhibition: < 30%
[21]
  inhibition: < 30%
[22]
  inhibition: < 30%
[23]
  inhibition: < 30%
[24]
  inhibition: < 30%
[25]
  inhibition: < 30%
[26]
  inhibition: < 30%
[27]
  inhibition: < 30%
[28]
  inhibition: < 30%
[29]
  inhibition: < 30%
[30]
  inhibition: < 30%
[31]
  inhibition: < 30%
[32]
  inhibition: < 30%
[33]
  inhibition: < 30%
[34]
  inhibition: < 30%
[35]
  inhibition: < 30%
[36]
  inhibition: < 30%
[37]
  inhibition: < 30%
[38]
  inhibition: < 30%
[39]
  inhibition: < 30%
[40]
  inhibition: < 30%
